ChEMBL document CHEMBL4017495, “Identification and Characterization of the First Selective Y4 Receptor Positive Allosteric Modulator” (J Med Chem, 2017)
Activity calls are given as the source filed them. The rule behind the calls is not given here.

Columns and labels:
[1] = molecular target: T1, Neuropeptide Y receptor type 4 (Homo sapiens, UniProt P50391); conditions: 30 uM
[2] = molecular target: T1, Neuropeptide Y receptor type 4
[3] = molecular target: T1, Neuropeptide Y receptor type 4; remark: listed apart in the source
[4] = molecular target: T1, Neuropeptide Y receptor type 4; conditions: HEK293, 30 uM
[5] = molecular target: T1, Neuropeptide Y receptor type 4; conditions: HEK293, 30 uM; remark: listed apart in the source
[6] = molecular target: T2, Neuropeptide Y receptor type 1/2 (Mus musculus) (UniProt Q04573+P97295); assay: Positive allosteric modulation of NY1/2 receptor in mouse descending colon mucosa assessed as increase in mucosal antisecretory response to peptide YY at 30 uM preincubated for 5 mins followed by pancreatic polypeptide addition after 20 mins
Method in brief: (§1)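 Mouse descending colon mucosa was mounted in Ussing chambers (0.14 cm2 exposed) in oxygenated Krebs–Henseleit at 37 °C, voltage-clamped at 0 mV, with Isc recorded continuously. After a stable basal Isc (20–30 min), basolateral pretreatment was 30 μM compound or DMSO vehicle (0.3%) for 5 min. VIP (10 nM) was given for 5–10 min, then single rat PP additions (3, 10 or 30 nM). PYY (10 nM) followed 20 min later.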

[7] = molecular target: T1, Neuropeptide Y receptor type 4; conditions: 30 uM; remark: listed apart in the source
[8] = molecular target: Neuropeptide Y receptor type 4 (Mus musculus) (UniProt Q61041); assay: Positive allosteric modulation of NY4 receptor in mouse descending colon mucosa assessed as increase in mucosal antisecretory response to pancreatic polypeptide at 30 uM preincubated for 5 mins followed by pancreatic polypeptide addition after 20 mins
Method in brief: as §1

[9] = molecular target: T1, Neuropeptide Y receptor type 4; remark: listed apart in the source
[10] = molecular target: T1, Neuropeptide Y receptor type 4; remark: listed apart in the source
[11] = molecular target: T1, Neuropeptide Y receptor type 4; assay: Positive allosteric modulation of human C-terminal eYFP-fused human NY4 receptor expressed in African green monkey COS7 cells co-expressing delta6Galphaqi4-myr assessed as potentiation of pancreatic polypeptide-mediated Ca2+ flux treated at 20 secs post baseline detection followed by addition of pancreatic polypeptide after 140 secs by Fluo2-AM fluorescent dye based-assay; type: functional, cell-based
Method in brief: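 COS7 cells stably co-expressing Y4R-eYFP and Δ6Gαqi4-myr were seeded overnight. They were loaded with 2.4 μM Fluo2-AM in HBSS/20 mM HEPES/[…] for 60 min at 37 °C, then kept in assay buffer. Fluorescence was read at ex 485/em 525 nm. Compound was added after a 20 s baseline and peptide at 140 s. Response was taken as x-fold over basal, normalized to the DMSO control, and fitted to an operational model of allosterism. Duplicates, at least three independent runs.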

[12] = molecular target: T1, Neuropeptide Y receptor type 4; conditions: 30 uM; remark: listed apart in the source
[13] = molecular target: T1, Neuropeptide Y receptor type 4; remark: listed apart in the source
[14] = molecular target: Neuropeptide Y receptor type 4 (Mus musculus) (UniProt Q61041); assay: Agonist activity at NY4 receptor in mouse descending colon mucosa assessed as increase in mucosal antisecretory response at 30 uM incubated for 5 mins
Method in brief: as §1

[15] = molecular target: T1, Neuropeptide Y receptor type 4; remark: listed apart in the source
[16] = molecular target: T1, Neuropeptide Y receptor type 4; remark: listed apart in the source
[17] = molecular target: T2, Neuropeptide Y receptor type 1/2 (Mus musculus); assay: Positive allosteric modulation of NY1/2 receptor in mouse descending colon mucosa assessed as increase in mucosal antisecretory response to vasoactive intestinal polypeptide at 30 uM preincubated for 5 mins followed by pancreatic polypeptide addition after 20 mins
Method in brief: as §1

[18] = molecular target: T1, Neuropeptide Y receptor type 4; conditions: HEK293, 30 uM; remark: listed apart in the source
[19] = molecular target: T1, Neuropeptide Y receptor type 4; remark: listed apart in the source
[20] = molecular target: T1, Neuropeptide Y receptor type 4; remark: listed apart in the source

T1 sequence (P50391 whole entry): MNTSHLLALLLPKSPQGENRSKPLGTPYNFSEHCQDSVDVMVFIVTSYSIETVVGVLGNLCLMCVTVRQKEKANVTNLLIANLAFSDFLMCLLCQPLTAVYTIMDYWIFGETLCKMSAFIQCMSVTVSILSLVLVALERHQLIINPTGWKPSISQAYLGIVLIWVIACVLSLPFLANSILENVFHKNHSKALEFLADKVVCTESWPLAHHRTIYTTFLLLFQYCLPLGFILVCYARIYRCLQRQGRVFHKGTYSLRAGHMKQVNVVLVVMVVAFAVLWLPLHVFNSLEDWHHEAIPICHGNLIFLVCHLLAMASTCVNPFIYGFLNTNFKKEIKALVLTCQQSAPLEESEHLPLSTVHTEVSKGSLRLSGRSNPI
Chain of Neuropeptide Y receptor type 4 (Mus musculus) (Q61041 whole entry): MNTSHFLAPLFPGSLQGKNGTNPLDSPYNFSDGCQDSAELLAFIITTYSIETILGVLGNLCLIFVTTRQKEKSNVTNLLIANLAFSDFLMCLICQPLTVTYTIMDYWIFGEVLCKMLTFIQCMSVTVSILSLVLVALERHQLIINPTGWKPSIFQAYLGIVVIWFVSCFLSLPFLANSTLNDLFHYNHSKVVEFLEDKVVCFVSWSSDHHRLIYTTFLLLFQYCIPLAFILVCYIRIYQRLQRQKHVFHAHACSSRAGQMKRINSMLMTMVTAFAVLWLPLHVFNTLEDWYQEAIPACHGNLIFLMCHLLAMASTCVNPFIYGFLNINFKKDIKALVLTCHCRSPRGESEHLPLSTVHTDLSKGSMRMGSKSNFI
T2 sequence (P97295 whole entry, looked up): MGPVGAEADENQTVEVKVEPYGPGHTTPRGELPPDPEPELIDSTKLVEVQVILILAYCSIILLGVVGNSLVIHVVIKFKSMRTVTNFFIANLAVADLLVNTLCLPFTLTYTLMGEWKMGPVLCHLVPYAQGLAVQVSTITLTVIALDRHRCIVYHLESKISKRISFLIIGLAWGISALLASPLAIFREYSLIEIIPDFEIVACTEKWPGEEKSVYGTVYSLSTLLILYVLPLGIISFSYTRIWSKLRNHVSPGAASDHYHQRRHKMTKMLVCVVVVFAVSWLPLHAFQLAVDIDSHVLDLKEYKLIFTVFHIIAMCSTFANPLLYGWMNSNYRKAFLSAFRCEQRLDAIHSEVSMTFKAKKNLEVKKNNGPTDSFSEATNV
T2 sequence (Q04573 whole entry, looked up): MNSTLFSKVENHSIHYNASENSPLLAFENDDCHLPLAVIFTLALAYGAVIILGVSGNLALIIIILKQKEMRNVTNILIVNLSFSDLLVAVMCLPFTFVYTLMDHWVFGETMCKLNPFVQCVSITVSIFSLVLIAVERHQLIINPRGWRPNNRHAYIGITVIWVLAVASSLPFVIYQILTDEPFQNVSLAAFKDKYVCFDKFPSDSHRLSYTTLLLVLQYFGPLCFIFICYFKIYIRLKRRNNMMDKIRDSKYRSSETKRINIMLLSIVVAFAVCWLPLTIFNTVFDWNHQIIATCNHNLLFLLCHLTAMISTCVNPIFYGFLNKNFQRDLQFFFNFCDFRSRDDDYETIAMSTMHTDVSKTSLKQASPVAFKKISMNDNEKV

- Emax [1]: 94%
- log(activity) [2]: 0.41
- log(activity) [3]: 0.79
- Emax [4]: 144%
- Emax [5]: 145%
- Activity [6]: inactive
- Emax [7]: 95%
- Activity [8]: Active
- pKb [9]: 4.4
- pKb [10]: 4.4
- EC50 [11]: 5.1 µM
- Emax [12]: 89%
- pKb [13]: 4.4
- Activity [14]: inactive
- log(activity) [15]: 0.36
- log(activity) [16]: 0.9
- Activity [17]: inactive
- Emax [18]: 118%
- log(activity) [19]: 0.46
- log(activity) [20]: 0.3
SMILES: CC(C)(C)c1ccc(OC2CCCCC2O)cc1 (stereo not given)
